ChEMBL document CHEMBL1127433, “N6-substituted adenosine receptor agonists. Synthesis and pharmacological activity as potent antinociceptive agents” (J Med Chem, 1994)
Active and inactive are the calls of the source. The rule behind the calls is not given here.

How the values were obtained:
[1] = target: T1, Adenosine A2 receptor (Rattus norvegicus) (UniProt P29276+P30543); assay: Percent displacement from adenosine A2 receptor at 10e-7 M in rat striatal membrane in vitro.; assay type: cell membranes; conditions: Striatum
Adenosine receptor A1 = target: T2, Adenosine receptor A1 (Rattus norvegicus, UniProt P25099); assay: Binding affinity for adenosine A1 receptor in vitro using rat brain membranes.; assay type: cell membranes
T2 sequence (P25099 whole entry): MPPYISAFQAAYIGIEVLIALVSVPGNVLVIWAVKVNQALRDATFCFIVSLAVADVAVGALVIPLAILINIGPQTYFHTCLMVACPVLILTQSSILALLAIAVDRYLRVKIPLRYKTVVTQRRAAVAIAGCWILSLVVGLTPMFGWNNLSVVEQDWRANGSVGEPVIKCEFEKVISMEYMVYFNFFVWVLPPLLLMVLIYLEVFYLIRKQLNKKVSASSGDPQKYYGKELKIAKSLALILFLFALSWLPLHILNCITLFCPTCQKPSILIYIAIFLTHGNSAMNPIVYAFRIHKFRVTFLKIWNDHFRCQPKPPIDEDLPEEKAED
How it was run: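 Whole rat brain membranes, homogenized in 50 mM Tris-HCl pH 7.4 and spun at 1090g then 48000g, pretreated with adenosine deaminase 1 U/mL for 30 min. Nonspecific binding defined with 10 μM PIA. Separated by GF/B filtration and scintillation counted, in triplicate. IC50 from log-logit regression, Ki via Cheng-Prusoff, one experiment.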

[2] = target: T3, Adenosine receptor A1 (Rattus norvegicus) (UniProt P25099); assay: Percent displacement from adenosine A1 receptor at 10e-7 M in rat brain membrane in vitro.; assay type: cell membranes
T3 sequence (whole entry): T2 sequence (P25099 whole entry)

[3] = target: T1, Adenosine A2 receptor (Rattus norvegicus); assay: Percent displacement from adenosine A2 receptor at 10e-5 M in rat striatal membrane in vitro.; assay type: cell membranes
[4] = target: T3, Adenosine receptor A1 (Rattus norvegicus); assay: Percent displacement from adenosine A1 receptor at 10e-5 M in rat brain membrane in vitro.; assay type: cell membranes
Mus musculus = assay: Effective dose for phenylbenzoquinone-induced writhing in mice after peroral administration expressed as analgesic activity.; assay type: functional
How it was run: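 Mice dosed orally (0.5 mL/20 g); 1 h later given 0.02% phenylbenzoquinone in hydroalcoholic solution ip (0.20-0.24 mL). Writhings and stretches counted from minute 5 to minute 10. Six animals per group. Inhibition taken against the control mean; ED50 (50% decrease) by linear regression.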

Adenosine A2 receptor = Adenosine A2 receptor (Rattus norvegicus, UniProt P29276+P30543); assay: Binding affinity for adenosine A2 receptor in vitro using rat striatal membrane.; assay type: cell membranes
How it was run: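 Rat striatal membranes in 50 mM Tris-HCl, 10 mM MgCl2, pH 7.7, adenosine deaminase treated (1 U/mL, 30 min). Incubated with [3H]NECA (4 nM, 50 μL) plus 0.11 μM cyclopentyladenosine and competitor for 60 min at 25 °C. Nonspecific binding defined with 5 μM NECA. GF/B filtration, scintillation counting, triplicate. IC50 from log-logit regression, Ki via Cheng-Prusoff, one experiment.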

Structure (SMILES) | Displacement [1] [%] | Ki (Adenosine receptor A1) [µM] | Displacement [2] [%] | Displacement [3] [%] | Displacement [4] [%] | ED50 (Mus musculus; po) [mg/kg] | Ki (Adenosine A2 receptor) [µM] | ED50 (Mus musculus)
COc1ccccc1Cn1cc(CCNc2ncnc3c2ncn3C2O[C@H](C(=O)NC3CC3)[C@@H](O)[C@H]2O)c2ccccc21 (some centres not stated) | 23 | 0.17 | 42 | 89 | 100 | 2.3 | 0.81 | 
COc1ccc(Cn2cc(CCNc3ncnc4c3ncn4C3O[C@H](C(=O)NC4CC4)[C@@H](O)[C@H]3O)c3ccccc32)cc1 (some centres not stated) | 59 |  | 42 | 100 | 98 | 71.6 |  | 
O=C(NC1CC1)[C@H]1OC(n2cnc3c(NCCc4c(-c5ccccc5)[nH]c5ccccc45)ncnc32)[C@H](O)[C@@H]1O (some centres not stated) | 10 |  | 20 | 71 | 84 | 27.1 |  | 
Cc1ccc(C)c(Cn2cc(CC(C)Nc3ncnc4c3ncn4C3O[C@H](C(=O)NC4CC4)[C@@H](O)[C@H]3O)c3ccccc32)c1 (some centres not stated) | 9 | 0.18 | 21 | 84 | 96 | 3.6 | 2.2 | 
Cc1ccc(C)c(Cn2cc(CCNc3ncnc4c3ncn4C3O[C@H](C(=O)NCCN4CCOCC4)[C@@H](O)[C@H]3O)c3ccccc32)c1 (some centres not stated) | 0 |  | 5 | 19 | 5 | > 60 |  | 
Cc1ccc(C)c(Cn2cc(CCNc3ncnc4c3ncn4[C@@H]3O[C@H](C(=O)NC4CC4)[C@@H](O)[C@H]3O)c3cc(C)ccc32)c1 | 3 | 0.062 | 50 | 70 | 100 | 0.9 | 0.89 | 
OC[C@H]1O[C@@H](n2cnc3c(NCCc4cn(Cc5ccc(Cl)cc5)c5ccccc45)ncnc32)[C@H](O)[C@@H]1O | 59 | 0.011 | 71 | 97 | 100 | 40.8 | 0.14 | 
Cc1ccc(C)c(Cn2cc(CCNc3ncnc4c3ncn4C3O[C@H](C(=O)NC4CC4)[C@@H](O)[C@H]3O)c3ccccc32)c1 (some centres not stated) | 9 | 0.14 | 26 | 85 | 93 | 2.4 | 0.67 | 
Cc1ccc(C)c(Cn2cc(CCNc3ncnc4c3ncn4[C@@H]3O[C@H](C(N)=O)[C@@H](O)[C@H]3O)c3ccccc32)c1 | 0 | 0.51 | 17 | 61 | 87 | > 30 | 2.6 | 
COCCn1cc(CCNc2ncnc3c2ncn3[C@@H]2O[C@H](C(=O)NC3CC3)[C@@H](O)[C@H]2O)c2ccccc21 | 19 | 0.023 | 61 | 90 | 98 | 1.2 | 0.37 | 
CC(Cc1cn(C2CCCC2)c2ccccc12)Nc1ncnc2c1ncn2C1O[C@H](C(=O)NC2CC2)[C@@H](O)[C@H]1O (some centres not stated) | 21 |  | 45 | 85 | 96 | 2.2 |  | 
Cc1ccc(C)c(Cn2cc(CCNc3ncnc4c3ncn4[C@@H]3O[C@H](C(=O)NC4CC4)[C@@H](O)[C@H]3O)c3cc(Cl)ccc32)c1 | 10 | 0.15 | 47 | 77 | 99 | 6.3 | 0.66 | 
O=C(NC1CC1)[C@H]1OC(n2cnc3c(NCCc4cn(Cc5ccccc5)c5ccccc45)ncnc32)[C@H](O)[C@@H]1O (some centres not stated) | 41 | 0.04 | 35 | 94 | 99 | 18.1 | 0.27 | 
Cn1cc(CCNc2ncnc3c2ncn3C2O[C@H](C(=O)NC3CC3)[C@@H](O)[C@H]2O)c2ccccc21 (some centres not stated) | 29 |  | 76 | 91 | 99 | 3 | 0.27 | 
COc1ccc2c(c1)c(CCNc1ncnc3c1ncn3C1O[C@H](C(=O)NC3CC3)[C@@H](O)[C@H]1O)cn2Cc1cc(C)ccc1C (some centres not stated) | 17 |  | 16 | 91 | 100 | 46.3 |  | 
O=C(NC1CC1)[C@H]1OC(n2cnc3c(NCCc4cn(Cc5ccc(Cl)s5)c5ccccc45)ncnc32)[C@H](O)[C@@H]1O (some centres not stated) | 6 |  | 47 | 82 | 100 | 26.2 |  | 
O=C(NC1CC1)[C@H]1OC(n2cnc3c(NCCc4cn(Cc5ccc(Cl)cc5)c5ccccc45)ncnc32)[C@H](O)[C@@H]1O (some centres not stated) | 30 | 0.05 | 46 | 91 | 98 | 0.9 | 0.32 | 
CN(C)c1ccccc1Cn1cc(CCNc2ncnc3c2ncn3C2O[C@H](C(=O)NC3CC3)[C@@H](O)[C@H]2O)c2ccccc21 (some centres not stated) | 5 | 0.17 | 33 | 92 | 99 | 1.9 | 0.76 | 
O=C(NC1CC1)[C@H]1OC(n2cnc3c(NCCc4cn(CCN5CCOCC5)c5ccccc45)ncnc32)[C@H](O)[C@@H]1O (some centres not stated) | 20 |  | 52 | 88 | 100 | > 30 |  | 
C=CCn1cc(CCNc2ncnc3c2ncn3C2O[C@H](C(=O)NC3CC3)[C@@H](O)[C@H]2O)c2ccccc21 (some centres not stated) | 17 | 0.039 | 56 | 80 | 100 | 5.3 | 0.28 | 
O=C(NC1CC1)[C@H]1O[C@@H](n2cnc3c(NCCc4cn(CCN5CCCC5)c5ccccc45)ncnc32)[C@H](O)[C@@H]1O | 53 | 0.0075 | 96 | 95 | 100 | 44.2 | 0.058 | 
Cc1ccc(C)c(Cn2cc(C(C)CNc3ncnc4c3ncn4[C@@H]3O[C@H](C(=O)NC4CC4)[C@@H](O)[C@H]3O)c3ccccc32)c1 (some centres not stated) | 0 | 0.2 | 28 | 61 | 97 | 0.9 | 2.5 | 
CC(C)n1cc(CCNc2ncnc3c2ncn3[C@@H]2O[C@H](C(=O)NC3CC3)[C@@H](O)[C@H]2O)c2ccccc21 | 14 | 0.12 | 4 | 91 | 87 | 1.6 | 0.39 | 
Cc1ccc(C)c(Cn2c(C)c(CCNc3ncnc4c3ncn4C3O[C@H](C(=O)NC4CC4)[C@@H](O)[C@H]3O)c3ccccc32)c1 (some centres not stated) | 7 |  | 5 | 60 | 56 | 1.2 |  | 
O=C(NC1CC1)[C@H]1OC(n2cnc3c(NCCc4cn(Cc5ccccn5)c5ccccc45)ncnc32)[C@H](O)[C@@H]1O (some centres not stated) |  | 0.039 |  |  |  |  | 0.39 | 
O=C(NC1CC1)[C@H]1OC(n2cnc3c(NCCc4cn(CCN5CCCCC5)c5ccccc45)ncnc32)[C@H](O)[C@@H]1O (some centres not stated) | 44 | 0.0083 | 90 | 96 | 99 | 7.3 | 0.12 | 
OC[C@H]1OC(n2cnc3c(NCCc4cn(Cc5c(Cl)cccc5Cl)c5ccccc45)ncnc32)[C@H](O)[C@@H]1O (some centres not stated) | 35 |  | 15 | 91 | 92 |  |  | inactive
CNC(=O)[C@H]1O[C@@H](n2cnc3c(NCCc4cn(Cc5cc(C)ccc5C)c5ccccc45)ncnc32)[C@H](O)[C@@H]1O | 0 | 1.4 | 12 | 68 | 80 | 10.2 | 3 | 
Cc1ccccc1Cn1cc(CCNc2ncnc3c2ncn3C2O[C@H](C(=O)NC3CC3)[C@@H](O)[C@H]2O)c2ccccc21 (some centres not stated) | 27 |  | 40 | 93 | 98 | < 3 |  | 
